# Laboratory results published in ChEMBL document CHEMBL3351416, “Design, synthesis and biological evaluation of novel pyrenyl derivatives as anticancer agents” (Eur J Med Chem, 2015).
# Calls of active or inactive are those of the source. The calls are words filed in the database; no cut-off is given here.
# What was measured:
# [1] = Cytotoxicity against mouse Hepa1-6 cells assessed as reduction in cell viability after 48 hrs by sulforhodamine B colorimetric assay; format: functional, cell-based; details: Hepa1-6, 48 h
# Summary of the method: (§1)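 Cell lines were kept at 37°C under 5% CO₂. HepG2, Hepa1-6, HeLa and MCF-7 were grown in DMEM with 10% FBS. Caco-2 was grown in DMEM with 20% FBS. HT-29 was grown in McCoy's medium with 10% FBS. The viability assay used 10-μM doxorubicin as positive control. Values marked * came from a single dose curve.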
# HepG2 [2] = assay: Cytotoxicity against human HepG2 cells assessed as reduction in cell viability after 48 hrs by sulforhodamine B colorimetric assay; format: functional, cell-based; details: HepG2, 48 h; summary of the method: as §1
# HeLa [3] = assay: Cytotoxicity against human HeLa cells assessed as reduction in cell viability after 48 hrs by sulforhodamine B colorimetric assay; format: functional, cell-based; summary of the method: as §1
# HT-29 = assay: Cytotoxicity against human HT-29 cells assessed as reduction in cell viability after 48 hrs by sulforhodamine B colorimetric assay; format: functional, cell-based; details: HT-29, 48 h; summary of the method: as §1
# [4] = Cytotoxicity against human Caco2 cells assessed as reduction in cell viability after 48 hrs by sulforhodamine B colorimetric assay; format: functional, cell-based; details: Caco-2, 48 h; summary of the method: as §1
# Hepa1-6 [5] = assay: Cytotoxicity against mouse Hepa1-6 cells assessed as reduction in cell viability at 50 uM after 48 hrs by sulforhodamine B colorimetric assay; format: functional, cell-based
# Summary of the method: (§2)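 Primary mouse hepatocytes and Hepa1-6 cells were exposed to graded doses for 48 hrs. Viability was normalized to DMSO-treated cells. Hepa1-6 cells were grown in DMEM with 10% FBS at 37°C under 5% CO₂. 10-μM doxorubicin served as the cytotoxicity positive control.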
# HeLa [6] = assay: Induction of apoptosis in human HeLa cells assessed as PARP cleavage at 10 uM after 12 hrs by Western blotting; format: functional, cell-based
# Summary of the method: (§3)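 HeLa cells were treated for 12 hrs and lysed in 0.5% SDS buffer (50 mM Tris pH 8.0, 1 mM DTT, phosphatase and protease inhibitors). Lysates were western blotted with anti-PARP for full-length and cleaved PARP. 1 μM staurosporine served as positive control.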
# HeLa [7] = assay: Induction of apoptosis in human HeLa cells assessed as membrane blebbing at 2 uM after 8 hrs by microscopy; format: functional, cell-based; details: in the assay text read “12 hrs” for “8 hrs”
# Summary of the method: (§4)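 HeLa cells were seeded at 1.5-2.0×10^5 cells/well and treated. Membrane blebbing and cell shrinkage were assessed by light microscopy after 8, 12 or 15 hrs.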
# [8] = Drug localization in cytoplasmic membrane of human HepG2 cells at 30 uM for 3 hrs by BODIPY TR-labelling based confocal microsocopy; format: ADME, cell membranes; details: hepg2, 3 h
# Summary of the method: (§5)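 Cells (200,000/well) were seeded on coverslips and incubated overnight at 37°C, then treated for 4 hrs (50 μM) or 3 hrs. They were rinsed with PBS/BSA and stained with 5 µM BODIPY TR-labeled sphingolipids for 30 min at 4°C. Cells were fixed in 4% paraformaldehyde, permeabilized with 0.2% Triton X-100, and examined by confocal microscopy using 1 µm Z-stacks.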
# Hepatocyte [9] = assay: Cytotoxicity against hepatocytes (unknown origin) assessed as reduction in cell viability at 50 uM after 48 hrs by sulforhodamine B colorimetric assay; format: cell-based; summary of the method: as §2
# Hepatocyte [10] = assay: Cytotoxicity against hepatocytes (unknown origin) assessed as reduction in cell viability at <5 uM after 48 hrs by sulforhodamine B colorimetric assay; format: cell-based; summary of the method: as §2
# Hepa1-6 [11] = assay: Cytotoxicity against mouse Hepa1-6 cells assessed as reduction in cell viability at <5 uM after 48 hrs by sulforhodamine B colorimetric assay; format: functional, cell-based; summary of the method: as §2
# [12] = Cytotoxicity against human SKOV3 cells assessed as reduction in cell viability after 48 hrs by sulforhodamine B colorimetric assay; format: functional, cell-based; details: SK-OV-3, 48 h
# Summary of the method: (§6)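 SKOV3 cells and the retrovirally transduced subclone SKOV3-MDR1-M6/6, which overexpresses P-glycoprotein, were grown in BME with 10% FBS at 37°C under 5% CO₂. Cells were exposed to 0-25 μM for 48 hrs. Viability was read by SRB assay and a dose curve was plotted for each cell line. Paclitaxel served as the reference drug.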
# MCF7 = assay: Cytotoxicity against human MCF7 cells assessed as reduction in cell viability after 48 hrs by sulforhodamine B colorimetric assay; format: functional, cell-based; details: MCF7, 48 h; summary of the method: as §1
# [13] = Drug localization in […] rich regions of cytoplasmic membrane of human HepG2 cells at 3 uM for 2 hrs by BODIPY TR-labeled sphingolipids detection based Western blotting; format: ADME, cell-based; details: hepg2, 2 h
# Summary of the method: (§7)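 HepG2 cells (1x10^6/plate) were treated for 4 hrs at 5 μM or for 2 hrs at 3 μM, then stained with 5 μM BODIPY TR sphingolipids for 30 min at 4°C. Cells were lysed in PBS with 0.5% Brij-96, and lysates were normalized by BCA. Lysates were separated on a step OptiPrep gradient (2.5–30%) at 125,000 g for 12 hrs. Fractions were analysed for compound fluorescence and blotted for Thy-1, Lyn and GAPDH.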
# HeLa [14] = assay: Induction of apoptosis in human HeLa cells assessed as membrane blebbing at 2 uM after 15 hrs by microscopy; format: functional, cell-based; details: in the assay text read “12 hrs” for “15 hrs”; summary of the method: as §4
# [15] = Cytotoxicity against human SKOV3-MDR1-M6/6 cells assessed as reduction in cell viability after 48 hrs by sulforhodamine B colorimetric assay; format: functional, cell-based; details: SKOV3-MDR1-M6/6, 48 h; summary of the method: as §6
# HeLa [16] = assay: Induction of apoptosis in human HeLa cells assessed as membrane blebbing at 2 uM after 12 hrs by microscopy; format: functional, cell-based; summary of the method: as §4
# [17] = Drug localization in cytoplasmic membrane of human HepG2 cells at 30 uM for 3 hrs by epifluorescent microscopy; format: ADME, cell membranes; details: hepg2, 3 h
# HeLa [18] = assay: Induction of apoptosis in human HeLa cells assessed as PARP cleavage at <10 uM after 12 hrs by Western blotting; format: functional, cell-based; summary of the method: as §3
# [19] = Drug localization in […] rich regions of cytoplasmic membrane of human HepG2 cells at 5 uM for 4 hrs by BODIPY TR-labeled sphingolipids detection based Western blotting; format: ADME, cell-based; details: hepg2, 4 h; summary of the method: as §7
# HepG2 [20] = assay: Drug localization human HepG2 cells at 50 uM for 4 hrs by epifluorescent microscopy; format: ADME, cell-based; details: hepg2, 4 h
# [21] = Drug localization in cytoplasmic membrane of human HepG2 cells at 50 uM for 4 hrs by BODIPY TR-labelling based confocal microsocopy; format: ADME, cell membranes; details: hepg2, 4 h; summary of the method: as §5
# [22] = Cytotoxicity against human SKOV3-MDR1-M6/6 cells assessed as reduction in cell viability at 25 uM after 48 hrs by sulforhodamine B colorimetric assay; format: functional; summary of the method: as §6
SMILES,IC50 [1] [µM],IC50 (HepG2 [2]) [µM],IC50 (HeLa [3]) [µM],IC50 (HT-29) [µM],IC50 [4] [µM],IC50 [12] [µM],IC50 (MCF7) [µM],further results
O=C(CCC(=O)N1CCCCC1)Nc1cc2cccc3ccc4cccc1c4c32,> 30,> 30,> 30,–,–,–,–,–
CC(C)COC(=O)Nc1cc2cccc3ccc4cccc1c4c32,5.9,30.4,16.2,20.7,36.3,–,–,–
c1cc2ccc3cccc4c(NCCCCN5CCCCC5)cc(c1)c2c34,2.5,1.4,2.6,2.98,–,5,1.1,Activity (Hepa1-6 [5]): Active; Activity (HeLa [6]): Active; Activity (HeLa [7]): Active; Drug uptake [8]: Active; Activity (Hepatocyte [9]): Toxic; Activity (Hepatocyte [10]): Non-toxic; Activity (Hepa1-6 [11]): Active; Drug uptake [13]: Active; Activity (HeLa [14]): Active; IC50 [15]: 6.4 µM; Activity (HeLa [16]): Active; Drug uptake [17]: Active; Activity (HeLa [18]): inactive
O=C(CCCC(=O)N1CCCCC1)Nc1cc2cccc3ccc4cccc1c4c32,> 30,–,> 30,> 30,–,–,> 30,–
CC(C)COCNc1cc2cccc3ccc4cccc1c4c32,9.9,39.6,9.8,14,> 50,–,–,Drug uptake [19]: Active; Drug uptake (HepG2 [20]): Active; Drug uptake [21]: Active
c1cc2ccc3cccc4c(NCCCCCN5CCCCC5)cc(c1)c2c34,18.3,18.8,18.2,19.8,–,–,14.1,–
CN1CCN(C(=O)CCC(=O)Nc2cc3cccc4ccc5cccc2c5c43)CC1,14.8,16.9,16.8,19.3,–,–,14.1,–
CN1CCN(CCCCNc2cc3cccc4ccc5cccc2c5c43)CC1,1.1,2.4,4.1,4.8,7.23,5.5,2.6,Activity (Hepa1-6 [5]): Active; Activity (HeLa [6]): Active; Activity (HeLa [7]): Active; Drug uptake [8]: Active; Activity (Hepatocyte [9]): Toxic; Activity (Hepatocyte [10]): Non-toxic; Activity (Hepa1-6 [11]): Active; Drug uptake [13]: Active; Activity (HeLa [14]): Active; IC50 [15]: 6.2 µM; Activity (HeLa [16]): Active; Drug uptake [17]: Active; Activity (HeLa [18]): inactive
CC(=O)O[C@H]1C(=O)[C@@]2(C)[C@H]([C@H](OC(=O)c3ccccc3)[C@]3(O)C[C@H](OC(=O)[C@H](O)[C@@H](NC(=O)c4ccccc4)c4ccccc4)C(C)=C1C3(C)C)[C@]1(OC(C)=O)CO[C@@H]1C[C@@H]2O [PACLITAXEL],–,–,–,–,–,< 0.001,–,Activity [22]: 40%
